ChEMBL document CHEMBL4480403, “DDX3X Helicase Inhibitors as a New Strategy To Fight the West Nile Virus Infection” (J Med Chem, 2019)
Activity calls are given as the source filed them. The rule behind the calls is not given here.

Legend:
West Nile virus [1] = assay: Antiviral activity against West Nile virus; assay type: functional, organism-based
How it was run: (§1)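 Huh7 cells (2.5 × 10^5 per well, overnight) infected with lineage 2 WNV at MOI 0.1 for 1 h at 37°C, washed, then compound added in 10-fold dilutions (final 100–0.01 μM) with DMSO as virus control. Agarose overlay, 4 days at 37°C, methanol fixation, crystal violet staining. PFU relative to DMSO; IC50 by exponential fit at 50% PFU. Duplicates, repeated at least twice.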

West Nile virus [2] = assay: Antiviral activity against West Nile virus infected in African green monkey Vero cells incubated for 4 days by crystal violet staining based plaque reduction assay; assay type: functional, organism-based; conditions: 96 h
How it was run: (§2)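 Cell monolayers at 80–90% confluence were infected with WNV lineage 2 strain at MOI 0.1 for 1 h at 37°C with 5% CO2, then washed. DMSO vehicle or compound (final 100, 10, 1, 0.1, 0.01 μM) was added in duplicate under a 0.5% agarose overlay. Ribavirin served as reference. After methanol fixation and 0.1% crystal violet staining, PFU were expressed relative to DMSO control. IC50 was interpolated at 50% PFU; experiments were repeated at least twice.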

Huh-7 = assay: (§3) Cytotoxicity against human HuH7 cells after 3 days by MTT assay; assay type: cell-based; conditions: Homo sapiens, Huh-7, 72 h
How it was run: (§4)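 Huh7 cells (2.5 × 10^4 per well) adhered overnight. Confluent monolayers washed, then treated with compound (final 100–0.01 μM) or DMSO control for 3 days at 37°C. Viability by MTT, absorbance 570 nm, expressed relative to DMSO-treated cells.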

West Nile virus [3] = assay: Antiviral activity against West Nile virus infected in human A549 cells incubated for 4 days by crystal violet staining based plaque reduction assay; assay type: functional, organism-based; conditions: A549, 96 h; how it was run: as §2
West Nile virus [4] = assay: Antiviral activity against West Nile virus infected in human HuH7 cells incubated for 4 days by crystal violet staining based plaque reduction assay; assay type: functional, organism-based; conditions: Huh-7, 96 h; how it was run: as §1
[5] = molecular target: ATP-dependent RNA helicase DDX3X (Homo sapiens, UniProt O00571); assay: Inhibition of full length His-tagged human DDX3X expressed in Escherichia coli assessed as reduction in DDX3X helicase activity using FAM-labeled double stranded RNA as substrate after 40 mins by FRET assay relative to control
Sequence of ATP-dependent RNA helicase DDX3X (O00571 2-662 limits assumed): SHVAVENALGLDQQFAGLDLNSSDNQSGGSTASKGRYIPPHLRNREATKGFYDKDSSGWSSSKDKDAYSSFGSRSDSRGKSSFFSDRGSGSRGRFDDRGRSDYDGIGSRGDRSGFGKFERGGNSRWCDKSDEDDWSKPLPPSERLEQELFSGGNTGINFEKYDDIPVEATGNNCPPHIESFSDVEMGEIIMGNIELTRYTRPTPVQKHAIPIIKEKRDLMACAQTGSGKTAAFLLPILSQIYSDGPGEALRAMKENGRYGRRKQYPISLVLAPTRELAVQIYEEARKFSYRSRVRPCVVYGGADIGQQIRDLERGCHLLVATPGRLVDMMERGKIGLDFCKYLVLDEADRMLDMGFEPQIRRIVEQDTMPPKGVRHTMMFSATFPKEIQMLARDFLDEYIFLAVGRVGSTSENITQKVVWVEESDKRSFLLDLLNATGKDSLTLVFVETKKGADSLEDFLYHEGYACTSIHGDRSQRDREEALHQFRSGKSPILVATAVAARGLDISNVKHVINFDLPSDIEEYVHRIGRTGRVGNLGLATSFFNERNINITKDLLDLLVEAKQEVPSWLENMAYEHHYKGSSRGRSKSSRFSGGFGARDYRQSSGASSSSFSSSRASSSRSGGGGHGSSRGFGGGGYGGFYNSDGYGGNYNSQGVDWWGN
How it was run: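 Recombinant His-tagged full-length DDX3X expressed in E. coli, Ni-NTA purified. Unwinding of FAM-labelled dsRNA, with capture strand at 100 nM, in Tris-HCl pH 8, 70 mM KCl, 2 mM MgCl2, 2 mM DTT, 2 mM ATP. Started with DDX3X, 37°C, 40 min, fluorescence read every 30 s. Initial slope gives unwinding rate; IC50 by nonlinear regression of triplicates.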

[6] = Apparent permeability of the compound by PAMPA; assay type: ADME
How it was run: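 PAMPA: 0.5 mM donor solution in pH 7.4 phosphate buffer, diluted from 1 mM DMSO stock. Filter coated with 1% phosphatidylcholine in dodecane; acceptor 50% DMSO in buffer. Incubated 5 h at room temperature with shaking. Donor and acceptor quantified by LC-UV at 280 nm and Papp calculated. Three plates on different days.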

[7] = as §3; assay type: cell-based, Huh-7; conditions: human, HuH7 cells; how it was run: as §4
[8] = Metabolic stability in human liver microsomes at 50 uM after 60 mins in presence of NADPH-generating system by LC-UV-MS analysis; assay type: ADME, Microsome; conditions: read-out: Stability
How it was run: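 Compound at 50 μM final (DMSO ≤2%) incubated with human liver microsomes (0.2 mg/mL) and NADPH-generating system in 125 mM phosphate buffer pH 7.4, 37 °C, 60 min. Remaining compound measured by LC-ESI-MS in positive ion mode, with UV at 280 nm.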

[9] = molecular target: T1, ATP-dependent RNA helicase DDX1 (Homo sapiens, UniProt Q92499); assay: Inhibition of human DDX1 helicase activity
T1 sequence (Q92499 whole entry): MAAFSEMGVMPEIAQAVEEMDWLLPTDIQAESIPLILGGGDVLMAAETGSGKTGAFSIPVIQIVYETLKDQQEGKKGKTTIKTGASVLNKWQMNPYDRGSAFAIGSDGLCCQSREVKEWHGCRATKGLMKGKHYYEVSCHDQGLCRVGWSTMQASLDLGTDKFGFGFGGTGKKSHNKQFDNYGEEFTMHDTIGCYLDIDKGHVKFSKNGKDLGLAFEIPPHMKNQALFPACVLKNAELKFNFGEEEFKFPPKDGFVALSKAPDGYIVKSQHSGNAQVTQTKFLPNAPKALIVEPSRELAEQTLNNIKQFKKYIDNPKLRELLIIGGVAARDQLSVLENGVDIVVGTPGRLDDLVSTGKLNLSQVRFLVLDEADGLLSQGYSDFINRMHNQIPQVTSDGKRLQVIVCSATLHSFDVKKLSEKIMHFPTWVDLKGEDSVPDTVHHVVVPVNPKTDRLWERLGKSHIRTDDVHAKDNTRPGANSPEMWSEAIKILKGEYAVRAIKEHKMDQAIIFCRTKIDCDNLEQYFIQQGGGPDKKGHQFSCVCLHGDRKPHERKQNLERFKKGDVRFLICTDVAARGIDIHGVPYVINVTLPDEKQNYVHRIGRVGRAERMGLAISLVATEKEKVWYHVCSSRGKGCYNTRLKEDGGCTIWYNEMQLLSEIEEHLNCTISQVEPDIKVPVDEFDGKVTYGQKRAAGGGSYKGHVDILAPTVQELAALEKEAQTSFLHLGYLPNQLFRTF

Which results are given for `NC(=O)c1ncn([C@@H]2O[C@H](CO)[C@@H](O)[C@H]2O)n1` [RIBAVIRIN]?
EC50 (West Nile virus [1]): 71.2 µM; EC50 (West Nile virus [2]): 95 µM; IC50 (Huh-7): > 200 µM; EC50 (West Nile virus [3]): 46 µM; EC50 (West Nile virus [4]): 90 to 95.5 µM

Which EC50 (West Nile virus [1]) does the source give for `C[C@@]1(O)[C@H](O)[C@@H](CO)O[C@H]1n1cnc2c(N)ncnc21` here?
Its EC50 is 5.1 µM.

Which inhibition [5] does the source give for `CCOCc1cn(-c2cccc(S(=O)(=O)Nc3cccc(N4CCOCC4)c3)c2)nn1` here?
The inhibition was “inactive”.

For `CCCCc1cn(-c2ccc(S(=O)(=O)Nc3ccccc3O)cc2)nn1`, which inhibition [5] is on record?
Its inhibition is 57%.

Which inhibition [5] does the source give for `CCOCc1cn(-c2cccc(S(=O)(=O)Nc3cccc4cnccc34)c2)nn1` here?
The inhibition was 98%.

What about the Papp [6] of the same compound?
Its Papp is 0.44 ×10⁻⁶ cm/s.

And the CC50 at 72 h [7]?
The CC50 at 72 h was over 200 µM.

What about the EC50 (West Nile virus [4]) of the same compound?
Its EC50 is 13 µM.

What about the remaining at 1 h, 50 µM [8] of the same compound?
Its remaining at 1 h, 50 µM is 96%.

For `COCCc1cn(-c2cccc(S(=O)(=O)Nc3ccccc3C(F)(F)F)c2)nn1`, which inhibition [5] is on record?
The inhibition was 67%.

With `C[C@@]1(O)[C@H](O)[C@@H](CO)O[C@H]1n1cnc2c(=O)[nH]c(N)nc21` [2'-B-METHYL-GUANOSINE] as the compound, how does the EC50 (West Nile virus [1]) read?
Its EC50 is 30 µM.

With `O=S(=O)(Nc1ccccc1C(F)(F)F)c1cccc(-n2cc(-c3ccccc3)nn2)c1` as the compound, how does the inhibition [5] read?
Its inhibition is 41%.

With `CCCCc1cn(-c2cccc(S(=O)(=O)Nc3cccc4cnccc34)c2)nn1` as the compound, how does the inhibition [5] read?
The inhibition was 99%.

And the Papp [6]?
The Papp was 0.68 ×10⁻⁶ cm/s.

What about the CC50 at 72 h [7] of the same compound?
Its CC50 at 72 h is over 200 µM.

What about the IC50 [9] of the same compound?
The IC50 was over 200 µM.

And the EC50 (West Nile virus [4])?
The EC50 was 55 µM.

What about the remaining at 1 h, 50 µM [8] of the same compound?
The remaining at 1 h, 50 µM was 98%.

For `CCc1cn(-c2cccc(S(=O)(=O)Nc3ccccc3C(F)(F)F)c2)nn1`, which inhibition [5] is on record?
Its inhibition is 71%.

Which results are given for `O=[N+]([O-])c1cccc(S(=O)(=O)Nc2ccccc2O)c1`?
inhibition [5]: 98%; Papp [6]: < 0.1 ×10⁻⁶ cm/s; CC50 at 72 h [7]: 175 µM; IC50 [9]: > 200 µM; EC50 (West Nile virus [4]): 120 µM; remaining at 1 h, 50 µM [8]: 98.3%

Which inhibition [5] does the source give for `CCCCc1cn(-c2cccc(S(=O)(=O)Nc3ccccc3)c2)nn1` here?
Its inhibition is 31%.
